In ChEMBL document CHEMBL4038284, “Synthesis of novel quinoline-based 4,5-dihydro-1H-pyrazoles as potential anticancer, antifungal, antibacterial and antiprotozoal agents” (Eur J Med Chem, 2017):
Converted amounts (≈) assume the structure as drawn.

Experiments:
[1] = system: Candida albicans; assay: Growth inhibition of Candida albicans ATCC 10231 at 15.62 ug/ml incubated for 48 hrs under dark condition by broth microdilution method relative to control; assay type: functional; conditions: ATCC 10231, 48 h, read-out: GI
Procedure, shortened: (§1)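 CLSI M27-A3 broth microdilution in RPMI-1640, DMSO ≤1%. Inoculum 1-5 × 10^3 CFU/mL. Incubated 48 h at 30 °C, dark. % inhibition = 100 − (OD405 test − sterility control)/(OD405 growth control − sterility control), with growth and sterility control wells. Triplicate.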

[2] = system: Cryptococcus neoformans; assay: Antifungal activity against Cryptococcus neoformans ATCC 32264 incubated for 48 hrs under dark condition by broth microdilution method; assay type: functional; conditions: ATCC 32264, 48 h
Procedure, shortened: (§2)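 CLSI M27-A3 broth microdilution in RPMI-1640, DMSO ≤1%, compounds at 250-0.98 µg/mL final. Inoculum 1-5 × 10^3 CFU/mL. Incubated 48 h at 30 °C in a moist dark chamber, read at OD405. MIC80 and MIC50 taken from % inhibition dose-response curves (mean ± SEM, triplicate). Amphotericin B was the positive control.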

[3] = system: Staphylococcus aureus; assay: Antibacterial activity against vancomycin-intermediate Staphylococcus aureus after 24 hrs by resazurin dye based microdilution assay; assay type: functional
Procedure, shortened: (§3)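 MIC taken as the lowest concentration giving visible inhibition and/or by resazurin (1 mg/mL). Gentamicin was the control. Run in duplicate, repeated at least three times.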

[4] = system: Candida albicans; assay: Growth inhibition of Candida albicans ATCC 10231 at 3.4 ug/ml incubated for 48 hrs under dark condition by broth microdilution method relative to control; assay type: functional; conditions: ATCC 10231, 48 h, read-out: GI
[5] = system: Cryptococcus neoformans; assay: Growth inhibition of Cryptococcus neoformans ATCC 32264 at 31.25 ug/ml incubated for 48 hrs under dark condition by broth microdilution method relative to control; assay type: functional; conditions: ATCC 32264, 48 h, read-out: GI; procedure, shortened: as §1
[6] = system: Plasmodium falciparum; assay: Antiplasmodial activity against chloroquine-sensitive Plasmodium falciparum 3D7 assessed as reduction in parasitic LDH activity after 48 hrs by Malstat reagent based […] method; assay type: functional; conditions: 3D7, 48 h
Procedure, shortened: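 Unsynchronized P. falciparum 3D7 at 0.5% parasitemia and 1% hematocrit in RPMI with 3% Albumax II. Exposed to 100, 25, 6.25 and 1.56 µg/mL for 48 h at 37 °C under 90% N2/5% CO2/5% O2. After three freeze-thaw cycles, LDH measured with Malstat and NBT/PES, 1 h in the dark, read at 650 nm. IC50 by Probit; triplicate, ≥2 experiments.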

[7] = system: Pseudomonas aeruginosa; assay: Antibacterial activity against Pseudomonas aeruginosa ATCC 27853 after 24 hrs by resazurin dye based microdilution assay; assay type: functional; conditions: ATCC 27853, 24 h; procedure, shortened: as §3
[8] = system: Candida albicans; assay: Growth inhibition of Candida albicans ATCC 10231 at 62.5 ug/ml incubated for 48 hrs under dark condition by broth microdilution method relative to control; assay type: functional; conditions: ATCC 10231, 48 h, read-out: GI; procedure, shortened: as §1
[9] = system: Candida albicans; assay: Growth inhibition of Candida albicans ATCC 10231 at 31.25 ug/ml incubated for 48 hrs under dark condition by broth microdilution method relative to control; assay type: functional; conditions: ATCC 10231, 48 h, read-out: GI; procedure, shortened: as §1
[10] = system: Candida albicans; assay: Growth inhibition of Candida albicans ATCC 10231 at 250 ug/ml incubated for 48 hrs under dark condition by broth microdilution method relative to control; assay type: functional; conditions: ATCC 10231, 48 h, read-out: GI; procedure, shortened: as §1
[11] = system: Candida albicans; assay: Growth inhibition of Candida albicans ATCC 10231 at 125 ug/ml incubated for 48 hrs under dark condition by broth microdilution method relative to control; assay type: functional; conditions: ATCC 10231, 48 h, read-out: GI; procedure, shortened: as §1
[12] = system: U-937; assay: Cytotoxicity against human U937 cells after 72 hrs by MTT assay; assay type: cell-based; conditions: u-937, 72 h
Procedure, shortened: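 Exponentially growing U-937 at 1 × 10^5 cells/mL in RPMI-1640 with 10% FBS were exposed to 200, 50, 12.5 and 3.125 µg/mL for 72 h at 37 °C, 5% CO2. MTT for 3 h, stopped with isopropanol/SDS, formazan read at 570 nm, blank-corrected. LC50 by Probit from % viability against untreated cells. Triplicate, at least two independent experiments.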

[13] = system: Klebsiella pneumoniae; assay: Antibacterial activity against carbapenemase positive Klebsiella pneumoniae BAA 1705 after 24 hrs by resazurin dye based microdilution assay; assay type: functional; conditions: BAA 1705, 24 h; procedure, shortened: as §3
[14] = system: Cryptococcus neoformans; assay: Growth inhibition of Cryptococcus neoformans ATCC 32264 at 250 ug/ml incubated for 48 hrs under dark condition by broth microdilution method relative to control; assay type: functional; conditions: ATCC 32264, 48 h, read-out: GI; procedure, shortened: as §1
[15] = system: Cryptococcus neoformans; assay: Growth inhibition of Cryptococcus neoformans ATCC 32264 at 7.8 ug/ml incubated for 48 hrs under dark condition by broth microdilution method relative to control; assay type: functional; conditions: ATCC 32264, 48 h, read-out: GI; procedure, shortened: as §1
[16] = system: Leishmania panamensis; assay: Antileshmanial activity against EpiR/GFP fused Leishmania panamensis MHOM/CO/87/UA140 intracellular amastigotes infected in human […] cells after 72 hrs by flow cytometric method; assay type: functional, cell-based; conditions: MHOM/CO/87/UA140, 72 h
Procedure, shortened: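 PMA-treated U-937 cells (3 × 10^5 cells/mL) infected with stationary-phase GFP L. panamensis promastigotes (15:1), 3 h at 34 °C, then washed. After 24 h, compounds added at 50, 12.5, 3.125 and 0.78 µg/mL for 72 h at 37 °C. EC50 by Probit; triplicate, two experiments.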

[17] = system: Candida albicans; assay: Growth inhibition of Candida albicans ATCC 10231 at 7.8 ug/ml incubated for 48 hrs under dark condition by broth microdilution method relative to control; assay type: functional; conditions: ATCC 10231, 48 h, read-out: GI; procedure, shortened: as §1
[18] = system: Staphylococcus aureus; assay: Antibacterial activity against methicillin-sensitive Staphylococcus aureus ATCC 25923 after 24 hrs by resazurin dye based microdilution assay; assay type: functional; conditions: ATCC 25923, 24 h; procedure, shortened: as §3
[19] = system: Cryptococcus neoformans; assay: Growth inhibition of Cryptococcus neoformans ATCC 32264 at 62.5 ug/ml incubated for 48 hrs under dark condition by broth microdilution method relative to control; assay type: functional; conditions: ATCC 32264, 48 h, read-out: GI; procedure, shortened: as §1
[20] = system: Cryptococcus neoformans; assay: Growth inhibition of Cryptococcus neoformans ATCC 32264 at 125 ug/ml incubated for 48 hrs under dark condition by broth microdilution method relative to control; assay type: functional; conditions: ATCC 32264, 48 h, read-out: GI; procedure, shortened: as §1
[21] = system: Candida albicans; assay: Antifungal activity against Candida albicans ATCC 10231 incubated for 48 hrs under dark condition by broth microdilution method; assay type: functional; conditions: ATCC 10231, 48 h; procedure, shortened: as §2
[22] = system: Neisseria gonorrhoeae; assay: Antibacterial activity against beta lactamase positive Neisseria gonorrhoeae ATCC 31426 by oxidase test; assay type: functional
Procedure, shortened: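 Agar dilution MIC on GC agar with 1% isovitalex containing increasing compound concentrations. Plates inoculated with about 1×10^4 CFU (5 µL). MIC is the lowest concentration that inhibited growth, with growth confirmed by oxidase test. Run in duplicate, repeated at least three times.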

[23] = system: Klebsiella pneumoniae; assay: Antibacterial activity against ESBL positive Klebsiella pneumoniae ATCC 700603 after 24 hrs by resazurin dye based microdilution assay; assay type: functional; conditions: Klebsiella pneumoniae, 700603, 24 h; procedure, shortened: as §3
[24] = system: Cryptococcus neoformans; assay: Growth inhibition of Cryptococcus neoformans ATCC 32264 at 3.4 ug/ml incubated for 48 hrs under dark condition by broth microdilution method relative to control; assay type: functional; conditions: ATCC 32264, 48 h, read-out: GI
[25] = system: Trypanosoma cruzi; assay: Antitrypanosomal activity against Trypanosoma cruzi Tulahuen intracellular amastigote harboring LacZ infected in human U937 cells after 72 hrs by CPRG/Nonidet reagent based spectrophotometric method; assay type: functional, cell-based; conditions: U-937, 72 h
Procedure, shortened: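 U-937 cells at 2.5 × 10^5 cells/mL in RPMI-1640 with 10% serum and 0.1 µg/mL PMA were infected with β-galactosidase-transfected Tulahuen epimastigotes at 5 parasites per cell. Infected cells were exposed to 50, 12.5, 3.125 and 0.78 µg/mL for 72 h. CPRG (100 uM) and 0.1% Nonidet P-40 were added for 3 h, read at 570 nm. EC50 by Probit. Triplicate, at least two experiments; benznidazole as reference.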

[26] = system: Cryptococcus neoformans; assay: Growth inhibition of Cryptococcus neoformans ATCC 32264 at 15.62 ug/ml incubated for 48 hrs under dark condition by broth microdilution method relative to control; assay type: functional; conditions: ATCC 32264, 48 h, read-out: GI; procedure, shortened: as §1
[27] = system: Escherichia coli; assay: Antibacterial activity against Escherichia coli ATCC 25922 after 24 hrs by resazurin dye based microdilution assay; assay type: functional; conditions: ATCC 25922, 24 h; procedure, shortened: as §3
[28] = system: Staphylococcus aureus; assay: Antibacterial activity against methicillin-resistant Staphylococcus aureus ATCC 43300 after 24 hrs by resazurin dye based microdilution assay; assay type: functional; conditions: ATCC 43300, 24 h
Procedure, shortened: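 Broth microdilution in Mueller Hinton broth, inoculum 5 × 10^5 – 8 × 10^5. Compound stocks diluted in MHB with 5% DMSO and 0.1% Tween 80. Incubation 24 h at 35-37 °C. MIC is the lowest concentration with visible growth inhibition and/or by resazurin (1 mg/mL) read-out. Gentamicin as control. Run in duplicate, replicated at least three times.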

Row | SMILES | inhibition of growth at 15.62 µg/mL [1] | MIC50 [2] | MIC80 [2] | MIC [3] | inhibition of growth at 3.4 µg/mL [4] | inhibition of growth at 31.25 µg/mL [5] | EC50 [6] | MIC [7] | inhibition of growth at 62.5 µg/mL [8] | inhibition of growth at 31.25 µg/mL [9] | inhibition of growth at 250 µg/mL [10] | inhibition of growth at 125 µg/mL [11] | LC50 [12] | MIC [13] | inhibition of growth at 250 µg/mL [14] | inhibition of growth at 7.8 µg/mL [15] | EC50 [16] | inhibition of growth at 7.8 µg/mL [17] | MIC [18] | inhibition of growth at 62.5 µg/mL [19] | also measured
1 | O=CN1N=C(c2ccccc2)CC1c1cccc(Nc2ccnc3cc(Cl)ccc23)c1 (stereo not given) | 4.31% | 250 µg/mL (≈ 586 µM) | ≥ 250 µg/mL | > 1000 µg/mL | 2.19% | 29.7% | 17.7 µg/mL (≈ 41.4 µM) | > 1000 µg/mL | 10.1% | 8.44% | 29.9% | 16.9% | 1.3 µg/mL (≈ 3.05 µM) | > 1000 µg/mL | 54.1% | 11.2% | 1.72 µg/mL (≈ 4.03 µM) | 4.3% | > 1000 µg/mL | 34.4% | inhibition of growth at 125 µg/mL [20]: 47.2%; MIC50 [21]: ≥ 250 µg/mL; MIC80 [21]: ≥ 250 µg/mL; MIC [22]: > 1000 µg/mL; MIC [23]: > 1000 µg/mL; inhibition of growth at 3.4 µg/mL [24]: 7.63%; EC50 [25]: > 0.6 µg/mL; inhibition of growth at 15.62 µg/mL [26]: 20.7%; MIC [27]: > 1000 µg/mL; MIC [28]: > 1000 µg/mL
2 | Cc1ccc(C2=NN(C=O)C(c3cccc(Nc4ccnc5cc(Cl)ccc45)c3)C2)cc1 (stereo not given) | 22.6% | 125 µg/mL (≈ 283 µM) | ≥ 250 µg/mL | > 1000 µg/mL | 12.7% | 44.4% | 16.2 µg/mL (≈ 36.7 µM) | > 1000 µg/mL | 24.3% | 23% | 48.4% | 28.5% | 1.3 µg/mL (≈ 2.95 µM) | > 1000 µg/mL | 76% | 31.1% | 2.19 µg/mL (≈ 4.97 µM) | 13.7% | > 1000 µg/mL | 44.5% | inhibition of growth at 125 µg/mL [20]: 50.7%; MIC50 [21]: ≥ 250 µg/mL; MIC80 [21]: ≥ 250 µg/mL; MIC [22]: > 1000 µg/mL; MIC [23]: > 1000 µg/mL; inhibition of growth at 3.4 µg/mL [24]: 24.8%; EC50 [25]: 0.96 µg/mL (≈ 2.18 µM); inhibition of growth at 15.62 µg/mL [26]: 43.6%; MIC [27]: > 1000 µg/mL; MIC [28]: > 1000 µg/mL
